NRP1-CendR mod: alters CendR peptide binding to human NRP-1. O14786. FAM-RPARPAR peptide binding to NRP-1, fluorescence polarization. inhibition, % at 25 µM. 0.85% of 360,000 active. AID 602438;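 active means inhibition or corrected inhibition above about 18%, plus a signal ratio from 0.5 to 1.5, limit read from the data, passing the limit was not always enough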
Arrestin-AP2 inh: blocks beta-arrestin peptide binding to AP2 adaptin; 0.31% of 340,000 active; FITC-arrestin peptide / GST-AP2 beads, flow cytometry; AP2 beta2 appendage carries R879A mutation; inhibition, % at 10 µM; AID 504490;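 active means inhibition above a set limit, near 3 SD of compounds lacking own fluorescence, cut at about 54% in these data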
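Test system: GST-tagged AP2 beta2-adaptin appendage (R879A) on 4 µm glutathione beads; also added: fluorescein-tagged arrestin peptide at 50 nM final; timing: 12 min plus 1 h, RT; signal: flow cytometry, FL1 (488/535 nm); read-out: percent drop in bead-associated FITC signal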
ABCB6 inh MLPCN: blocks the human ABCB6 transporter; Q9NP58; K562-ABCB6 porphyrin accumulation, flow cytometry, 1 h; active compounds read low; fluorescence ratio to DMSO, % at 10 µM; 0.19% of 360,000 active; AID 602162;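 active means fluorescence ratio to DMSO below 75%, the collection mean minus 3 SD; inconclusive means too few cells collected in the well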;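 further: signal is porphyrin accumulated inside mitochondria; lower ratio means ABCB6 inhibition with less porphyrin fluorescence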
Granule exo inh: lytic granule exocytosis inhibition. TALL-104 LAMP-1 surface exposure, flow cytometry; cells stimulated with thapsigargin and PMA. inhibition, % at 10 µM. 0.66% of 360,000 active. AID 651702;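 active means inhibition above about 55%, limit read from the data; inconclusive means no clear call, values can overlap the other calls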
Myeloid diff 2: promotes myeloid progenitor differentiation; ER-HoxA9 myeloid progenitors, lysozyme-GFP differentiation, flow cytometry; calls only at 10 µM; 1% of 360,000 active; AID 624256;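 active means normalized GFP-positive differentiation at or above the plate's own cutoff, the solvent-only control mean plus 3 SD; inconclusive means no clear call, values can overlap the other calls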;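 further: cells exposed to compound for four days before flow analysis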
ATG4B inh: blocks human ATG4B protease cleavage of LC3 substrate; Q9Y4P1; ATG4B cleavage of LC3-PLA2, NBD-HPC fluorescence, 1 h; inhibition, % at 8.33 µM; 0.51% of 340,000 active; in the data active means inhibition above about 40%
Target sequence (Q9Y4P1 whole entry, looked up): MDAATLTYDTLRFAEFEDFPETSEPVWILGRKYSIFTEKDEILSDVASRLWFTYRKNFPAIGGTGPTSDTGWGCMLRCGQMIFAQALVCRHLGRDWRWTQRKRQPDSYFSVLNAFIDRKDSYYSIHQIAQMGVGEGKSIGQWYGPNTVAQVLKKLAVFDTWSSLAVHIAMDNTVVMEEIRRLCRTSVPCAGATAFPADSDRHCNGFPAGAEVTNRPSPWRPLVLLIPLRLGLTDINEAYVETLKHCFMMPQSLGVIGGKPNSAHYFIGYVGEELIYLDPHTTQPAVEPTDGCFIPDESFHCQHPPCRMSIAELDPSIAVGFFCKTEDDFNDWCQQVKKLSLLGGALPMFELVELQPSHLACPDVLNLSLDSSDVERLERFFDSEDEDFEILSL
Each line names hits and unclear results; the compound was inactive in the other large screens. The list is not random: actives were taken first. Their share in the collection is about 3.3%.

O=C(CSc1nc2ccc(Cl)cc2[nH]1)NCCc1ccccc1	NRP1-CendR mod 28
Cc1c(C(=O)NCc2ccccc2C(F)(F)F)sc(=O)n1Cc1ccc(F)cc1	none (no result: Arrestin-AP2 inh, ATG4B inh)
COc1cccc(NS(=O)(=O)NC(=O)c2c(C)[nH]c3ccccc23)c1	none
CCOc1ccc(NS(=O)(=O)c2cc(Cl)ccc2OC)cc1	NRP1-CendR mod 22
CC(C)C1C(=O)N(Cc2cn(CC3CCCCC3)nn2)CCS(=O)(=O)N1Cc1ccc(-c2cccc(CO)c2)cc1 (centres undefined)	none (no result: Arrestin-AP2 inh, ATG4B inh)
COc1ccc(C2NC(=S)NC(O)(C(F)(F)F)C2C(=O)c2cccs2)cc1 (centres undefined)	none
O=C(CN1CCN(C(=O)c2ccc(-c3nc4ccccc4s3)o2)CC1)Nc1ccccc1Cl	none
O=C(N/N=C/c1cccn1-c1cccc(C(=O)O)c1)Nc1ccccc1	none
Cc1nc(COC(=O)c2ccc(CO)cc2)cs1	none
CCN(c1ccccc1)S(=O)(=O)c1cc(C(=O)Nc2ccc(F)c(F)c2)ccc1F	Myeloid diff 2 active
Cn1c(=O)c2c(SCC(=O)Nc3nccs3)nc(C3CC3)nc2n(C)c1=O	Myeloid diff 2 active
c1ccc(N2CCN(Cc3nc4ccccc4[nH]3)CC2)nc1	Myeloid diff 2 active
CC(C)C[C@H]1CN=C(Nc2ccccc2)N1CC1CCC(C(C)(C)C)CC1 (some centres undefined)	Granule exo inh 92.7, Myeloid diff 2 inconclusive
N=c1n(CC(=O)c2ccc([N+](=O)[O-])cc2)c2ccccc2n1Cc1ccccc1	Granule exo inh 76.5
CN1CCOC(=O)/C1=N/Nc1cc(Cl)ccc1Cl	none
NC(=O)C(=O)NCCCN1CCOCC1	none
O=C(Nc1ccccc1N1CCCC1)c1cc(S(=O)(=O)N2CCOCC2)ccc1Cl	none
CCCc1cc(=O)[nH]c(SCC(=O)Nc2cccc3ccccc23)n1	none (no result: Myeloid diff 2)
COC(=O)/C=C1/S/C(=N/NC(=O)c2ccc(OC)cc2)NC1=O	none
Cc1ccc(Cl)cc1NC(=O)c1cccc(OC(F)F)c1	none
CCN(CC)S(=O)(=O)c1cccc(NC(=O)COC(=O)CCC(=O)c2cccs2)c1	none
CCOc1ccc(-c2c(C(=O)N/N=C/c3c[nH]c4ccccc34)nnn2-c2nonc2N)cc1	none
O=C(NCCCSc1ccccc1)c1cc(Br)ccc1O	none
CC1(C)C2(C#N)C(=O)NC(=O)C12C#N (centres undefined)	none
O=C(COc1cc(Cl)c(Cl)cc1Cl)Nc1ccc([N+](=O)[O-])cc1Cl	NRP1-CendR mod 24
CC(C)CC(NC(=O)c1ccc(C#CC(C)(C)O)s1)C(=O)O (centres undefined)	none
COC(=O)c1ccccc1NC(=O)[C@@H]1CCC(=O)N1C1OC(=O)c2c1ccc(OC)c2OC (some centres undefined)	Myeloid diff 2 active
CN(C)C(=O)c1cc(Cl)ccc1Sc1cc(Cl)ccc1Cl	none
O=C1[C@H]2[C@H](C=CC[C@H]2C(=O)N2CCN(c3ccccc3)CC2)CCN1Cc1ccccc1	NRP1-CendR mod 28
COC(=O)[C@@]12CCCCN1[C@H](c1ccc(-c3ccc4c(c3)OCO4)cc1)[C@H]1C(=O)N(C)C(=O)[C@H]12	NRP1-CendR mod 30
CNC(=O)COC(=O)c1cc(SC)ccc1Cl	Myeloid diff 2 active
Cc1ccc2[nH]c3c(=O)n(CC(=O)N4CCN(C)CC4)ncc3c2c1	none
CN1/C(=C/C(=O)c2nc(S(C)(=O)=O)ncc2Cl)C(C)(C)c2ccccc21	Granule exo inh 58 (no result: Myeloid diff 2)
CCCCNC(=O)C1CCN(S(=O)(=O)c2c(C)noc2/C=C\c2ccc(OC)cc2)CC1	none
COc1ccc(C(NC(=O)C(C)(C)C)NC(=O)C(C)(C)C)cc1	NRP1-CendR mod 20.1
OCC1CCCN(C(=S)Nc2ccc(Nc3ccccc3)cc2)C1 (centres undefined)	NRP1-CendR mod 33.0
Cc1snc(S(=O)(=O)/C(C#N)=N/Nc2cccc(C(F)(F)F)c2)c1C#N	NRP1-CendR mod 27
CC1CCCC(NC(=O)CCC(=O)c2ccc(F)cc2)C1C (centres undefined)	NRP1-CendR mod 26
CCOC(=O)N1CCN(C(=O)C2CCC(=O)N(Cc3ccccc3OC)C2)CC1 (centres undefined)	none (no result: Arrestin-AP2 inh, ATG4B inh)
Cc1ccc(NC(=O)Cn2nnc(C(=O)NCc3ccccc3)c2N)cc1C	none
CCC(=O)NCCCCNC(=O)CC	NRP1-CendR mod 32.8
CCCC(=O)N1N=C(c2ccccc2)CC1c1cn(C)c2ccccc12 (centres undefined)	none
COc1ccc(NC(=O)Cn2nnc(C(=O)Nc3ccccc3C)c2N)cc1	NRP1-CendR mod 19
Cn1nc(-c2ccccc2)c(CSc2ccccc2Cl)c1Cl	Myeloid diff 2 active
COC(=O)c1c(C(=O)OC)c(-c2ccc(Cl)c(Cl)c2)n2c1CCC2	NRP1-CendR mod 22.6
COc1ccc(/C=N/NC(=O)c2cc3c(OC)ccc(OC)c3[nH]2)cc1O	Granule exo inh 62 (no result: Myeloid diff 2)
S=C(Nc1ccc2nsnc2c1)N1CCCCC1	none
O=C(/C(=C(\[O-])c1ccccc1)[n+]1ccc2ccccc2c1)c1ccc(Cl)cc1	none
CN1CCN(S(=O)(=O)c2cccc(C(=O)NCc3ccccc3Cl)c2)CC1	none
O=C(CCCC(=O)NCC1CCCO1)NCC1CCCO1 (centres undefined)	NRP1-CendR mod 26.3
CN(C)CCNC(=O)c1ccc(Cl)s1	Myeloid diff 2 active
O=C(CSc1ccc(F)cc1)N1CCN(S(=O)(=O)c2ccccc2)CC1	none
CCn1cc(C(=O)NN)c(=O)c2cc(F)c(N3CCCCC3)cc21	none
CCOc1ncccc1C(=O)NNC(=O)c1cccc(S(=O)(=O)Nc2ccc(OC)cc2)c1	none
COc1ccc2c(C)cc(SCc3c(C)noc3C)nc2c1	Myeloid diff 2 active
COCCn1c(C)nnc1SCC(=O)NNC(=O)c1ccc(Cl)cc1	none
COCCCNC(=O)c1ccc(Cn2c(=O)c3ccccc3n(Cc3ccccc3C)c2=O)cc1	none
CS(=O)(=O)N1CCN(c2ccccc2NC(=O)Cc2ccc(Cl)cc2)CC1	NRP1-CendR mod 27.8
O=S(=O)(NC1=NCCCCC1)c1ccc(Cl)cc1	none
COCCn1c(SCC(=O)Nc2ccc(NC(=O)c3ccco3)c(OC)c2)nc2ccccc2c1=O	Granule exo inh 94 (no result: Myeloid diff 2)
Cc1ccc(C)c(NC(=O)COC(=O)CCC(=O)c2cccs2)c1	Myeloid diff 2 active
Cc1ccc(-c2nc(NCc3ccc(F)cc3)n(S(C)(=O)=O)n2)cc1	none

Source: PubChem BioAssay
